Consider 18 compounds from PubChem BioAssay.

Unmarked numbers belong to inactive results. Inconclusive results are not listed. Active and inactive are the calls of the source.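 The calls were made as follows, unless noted: active = RAM network inhibition above 8.4% in each of two replicates, 3 SD over the compound average; inconclusive = above 8.4% inhibition in only one replicate; inactive = 8.4% inhibition or less in each replicate.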

Assay [1] in a line: S. cerevisiae growth inhibition in permissive medium (OD615), pilot counter-assay for S. cerevisiae lifespan shortening project, permissive growth control (AID 705;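 active = growth inhibition above 25% in both replicates, a cutoff set 3 SD above the mean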). Conditions: OD615, 24 h, at 10 µM, hits give high values. The method, boiled down: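 assay system = Saccharomyces cerevisiae strain carrying genetically modified DeaD replicative-lifespan system | technique = absorbance (optical density) at 615 nm | buffer or medium = permissive raffinose/galactose medium | timing = cells pre-grown 4 h, then 24 h compound exposure, 30 °C humidified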

A short description of assay [2]: S. cerevisiae growth inhibition in restrictive medium, OD615, pilot screen, restrictive growth control, yeast lifespan reduction project (AID 706;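 active = growth inhibition above a set limit, 3 SD over mean compound inhibition, in both replicates, cut at about 43% in these data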;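 also: modified DeaD lifespan yeast strain shifted to restrictive glucose medium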). Conditions: OD615, 48 h, at 10 µM, hits give high values. In a few lines: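 System: modified S. cerevisiae. Buffer or medium: CSMM-D glucose medium. Incubation: 4 h pre-growth plus 48 h compound exposure, 30 °C. Detection: absorbance (optical density) measured at 615 nm.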

Assay [3] is described as follows: doxorubicin toxicity protection in MRP-1 cells – H69AR cells, CellTiter-Glo, duplicate, MRP-1 activator project, pilot screen (AID 807;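 active = viability increase at or above a cutoff of the median across tested compounds plus 3 SD, cut at about 8.5% in these data, passing the limit was not always enough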;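 also: compound pretreatment 18-22 h then 72 h combined with doxorubicin; 0% = doxorubicin alone and 100% = vehicle without doxorubicin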). The conditions noted are these: H69AR viability with doxorubicin, CellTiter-Glo luminescence; at 10 µM; hits give high values.
The nature of assay [4]: viability of HCT116 without oncogenic beta-catenin – human colon tumor cells, pilot screen (AID 823;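 active = cell viability at or below a set limit in both duplicate runs, the limit being the all-compound median minus 4 SD, cut at about 23% in these data, passing the limit was not always enough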;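 also: 0% = wells killed by 20 µM Hyamine and 100% = untreated DMSO cell wells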). Conditions: HCT116 beta-catenin knockout viability, CellTiter-Glo, 60 h; at 10 µM; hits give low values.
Assay [5] in a line: viability of PTEN-null HCT116 cells – cell-based, HCT116 clonal line, CellTiter-Glo, pilot screen (AID 824;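 active = viability at or below 27.92% in each of two runs, the all-compound median minus 4 SD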;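 also: 0% = 20 µM Hyamine control and 100% = vehicle cell control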). Conditions: HCT116 PTEN-deleted viability, 60 h, at 10 µM, hits give low values.
Assay [6] can be described thus: RAM pathway blockade in budding yeast – dse1pr::URA3 reporter, 5-FOA selection, pilot screen (AID 869;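 active = inhibition over a set limit, the all-compound mean plus 3 SD, in both replicate runs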;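 also: 0% = DMSO wells with no growth and 100% = 10 µM 1-NA-PP1 with full growth; RAM network block rescues cells from 5-FOA so hits raise OD615 growth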). Conditions: S. cerevisiae dse1pr::URA3 5-FOA growth, OD615, 2 d; at 10 µM; hits give high values; strain carries analog-sensitive mutant Cbk1 kinase.
Assay [7] in a line: RAM signaling pathway blockade in yeast – S. cerevisiae, Pdr1DBD-CYC8 efflux-inhibited sensitized strain, primary screen (AID 1298).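 Also: 0% = DMSO untreated cells without growth and 100% = 10 µM 1-NA-PP1 full growth; higher means more yeast growth rescued from 5-FOA killing.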 The conditions noted are these: S. cerevisiae cbk1-as DSE1-URA3 strain, 5-FOA growth OD615, 2 d; at 50 µM; hits give high values.

On to `COc1cc(C(=O)Nc2ccc(S(=O)(=O)Nc3onc(C)c3C)cc2)cc(OC)c1OC`, for which the growth inhibition in assay [1] is -5.13%; in assay [2], -14.8%. Further, the viability increase in assay [3] was 0.55%. Moreover, the viability was 104% in assay [4] and 105% in assay [5]. In addition, the inhibition in assay [6] is 0.945%. Also, the RAM network inhibition in assay [7] is 4%.

As for `CC1=C(NCCc2ccccc2)CCC1=O`, the growth inhibition in assay [1] was 1.6%; in assay [2], -14.4%. Also, the viability increase in assay [3] was -2.97%. The viability in assay [4] is 92%; in assay [5], 86.2%. Also, the inhibition in assay [6] is 1.74%. For the same compound, the RAM network inhibition in assay [7] is 2.7%.

As to `COc1ccc(Nc2ncnc3c2oc2ccccc23)cc1`, the figures for the growth inhibition in assay [1] and in assay [2] were -9.29% and 16.5%, respectively. Further, the viability increase in assay [3] was -2.52%. The viability in assay [4] is 92.5%; in assay [5] it was 92%. Moreover, the inhibition in assay [6] is -0.035%. Besides, the RAM network inhibition in assay [7] is 4.44%.

Turning to `CCOc1cc(C(=O)NC(C)COC)cc(OCC)c1OCC` (stereo unspecified), the growth inhibition was -4.84% in assay [1] and -8.48% in assay [2]. Moreover, the viability increase in assay [3] is -2.05%. The viability in assay [4] and in assay [5] was 104% in each case. For the same compound, the inhibition in assay [6] is 0.785%. Moreover, the RAM network inhibition in assay [7] is 0.53%.

Take `CCOC(=O)Cn1c(C)nc2ccccc21`: the growth inhibition in assay [1] and in assay [2] was -14% each time. For the same compound, the viability increase in assay [3] was -1.63%. The viability was 102% in assay [4] and 105% in assay [5]. Also, the inhibition in assay [6] was 1.29%. Besides, the RAM network inhibition in assay [7] was 1.95%.

For `Cn1c(C(=O)NC2CCCCC2)cc2c(=O)n(C)c3ccccc3c21`, the growth inhibition in assay [1] was -10.6%; in assay [2] it was -6.48%. Moreover, in assay [3], the viability increase was -1.7%. For the same compound, the viability in assay [4] was 88%; in assay [5], 73.8%. The inhibition in assay [6] was 1.46%. Also, the RAM network inhibition in assay [7] is 4.6%.

On to `CC1CCC(NC(=O)Cn2cc3c(n2)CCCC3)CC1` (stereo unspecified), for which the growth inhibition in assay [1] was -4.87%; in assay [2], -6.18%. Further, the viability increase in assay [3] was 1.57%. For the same compound, the viability in assay [4] is 110%; in assay [5], 103%. Also, the inhibition in assay [6] was -0.485%. Further, the RAM network inhibition in assay [7] is 0.23%.

Turning to `O=C(c1cc(-c2cccc(O)c2)on1)N1CCOCC1`, the growth inhibition in assay [1] is 1.27%; in assay [2] it was 7.52%. In assay [3], the viability increase is 0.64%. Further, the viability in assay [4] was 107%; in assay [5] it was 98.4%. Also, the inhibition in assay [6] is 2.15%. The RAM network inhibition in assay [7] is 2.22%.

`CCN(CC)C(=O)c1sc(NC(=O)c2ccoc2C)c(C(=O)OC)c1C`: the values for the growth inhibition in assay [1] and in assay [2] were -5.36% and 5.77%, respectively. The viability increase in assay [3] is -1.15%. Moreover, the viability in assay [4] is 83.4%; in assay [5], 90.6%. Also, the inhibition in assay [6] was 1.33%. Moreover, the RAM network inhibition in assay [7] is 7.43%.

`CN(CCc1ccccn1)C(=O)Nc1ccc(F)cc1`: the growth inhibition in assay [1] was -7.65%; in assay [2], -14.7%. Also, the viability increase in assay [3] was -1.63%. In addition, the figures for the viability in assay [4] and in assay [5] were 108% and 98%, respectively. In addition, in assay [6], the inhibition is 0.71%. For the same compound, the RAM network inhibition in assay [7] was 5.39%.

For `CC(=O)Nc1ccc(S(=O)(=O)N2CCN(c3nc(NC4CCCC4)c4ccccc4n3)CC2)cc1`, the values for the growth inhibition in assay [1] and in assay [2] were 0.72% and -1.39%, respectively. Besides, the viability increase in assay [3] is -8.11%. The viability was 1.42% (active) in assay [4] and 1.7% (active) in assay [5]. For the same compound, the inhibition in assay [6] is 1.15%. The RAM network inhibition in assay [7] was 3.62%.

As for `COCC(C)NC(=O)NC1(C(F)(F)F)Oc2ccc(Cl)cc2O1` (stereo unspecified), the growth inhibition in assay [1] was -10%; in assay [2] it was -25.1%. Moreover, the viability increase in assay [3] is -5.78%. Further, the viability was 32.7% in assay [4] and 38% in assay [5]. For the same compound, the inhibition in assay [6] is 0.985%. In assay [7], the RAM network inhibition was 4.1%.

As to `CCOC(=O)c1sc2nc(NC(=O)C3CC3)sc2c1C`, the results for the growth inhibition in assay [1] and in assay [2] were -0.51% and -2.08%, respectively. Further, in assay [3], the viability increase was -5.8%. Also, the results for the viability in assay [4] and in assay [5] were 86% and 82.2%, respectively. The inhibition in assay [6] was 4.2%. Besides, the RAM network inhibition in assay [7] was 3.96%.

For `CCOC(=O)C1CCCN(C(=O)c2ccco2)C1` (stereo unspecified), the growth inhibition is -11.6% in assay [1] and -12.6% in assay [2]. Also, the viability increase in assay [3] is -3.01%. The values for the viability in assay [4] and in assay [5] were 93.7% and 102%, respectively. Also, the inhibition in assay [6] is 2.3%. Besides, the RAM network inhibition in assay [7] is 0.62%.

For `CCCOC(=O)c1ccc(-n2nnnc2SCC(=O)N2CCCCC2)cc1`, the growth inhibition in assay [1] is -11.6%; in assay [2], -5.64%. Besides, the viability increase in assay [3] is -0.35%. In addition, the viability in assay [4] was 80.3%; in assay [5], 86%. Moreover, the inhibition in assay [6] was 0.595%. In assay [7], the RAM network inhibition is 0.04%.

Regarding `COC(=O)CN(c1ccc(C(C)C)cc1)S(=O)(=O)c1c(C)[nH]c(=O)[nH]c1=O`, the growth inhibition in assay [1] is -0.6%; in assay [2] it was 11.3%. For the same compound, in assay [3], the viability increase was -2.38%. Besides, the viability in assay [4] is 88.8%; in assay [5], 94.6%. In addition, the inhibition in assay [6] was 2.21%. The RAM network inhibition in assay [7] was 2.71%.

With `CCOC(=O)N1CCN(C(=O)CSc2nc3c(cnn3-c3ccc(C)cc3)c(=O)[nH]2)CC1`, the figures for the growth inhibition in assay [1] and in assay [2] were -0.175% and 4.84%, respectively. Besides, in assay [3], the viability increase was -4.44%. Also, the viability in assay [4] is 95.7%; in assay [5], 94.1%. For the same compound, the inhibition in assay [6] was -0.44%. In addition, the RAM network inhibition in assay [7] is 3.12%.

For `O=C(CN(C1CCCCC1)S(=O)(=O)c1ccc(Cl)cc1)NCc1ccncc1`, the growth inhibition is -6.84% in assay [1] and 3.38% in assay [2]. In assay [3], the viability increase was -2.2%. For the same compound, the viability in assay [4] was 79.8%; in assay [5], 79.4%. For the same compound, in assay [6], the inhibition is 1.56%. The RAM network inhibition in assay [7] was 3.63%.
